The values that follow come from ChEMBL document CHEMBL4619772 (J Med Chem, 2020).

Data set [1] can be described thus: Inhibition of pseudotyped HIV/EBOV GP infected in human A549 cells assessed as reduction in virus entry measured after 48 hrs by luciferase reporter gene assay. Format: cell-based, Ebolavirus. To be noted: Orthoebolavirus, A549, 48 h. For orientation: Reporter assays use an easily measured gene product as a stand-in for the process of interest.
The subject of data set [2] is A549. Put plainly: Inhibition of pseudotyped HIV/EBOV GP infected in human A549 cells assessed as reduction in virus entry at 12.5 uM measured after 48 hrs by luciferase reporter gene assay relative to control. The format is cell-based. The following applies: Ebolavirus. In outline:
(§1)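 Low-passage A549 cells are infected with HIV-based pseudovirions carrying EBOV or MARV GP and a luciferase reporter, with or without compound at 12.5 μM. […] Toremifene is the positive control.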

Data set [3] can be described thus: Inhibition of pseudotyped HIV/MARV GP infected in human A549 cells assessed as reduction in virus entry measured after 48 hrs by luciferase reporter gene assay. Format: cell-based, Marburgvirus. To be noted: Orthomarburgvirus, A549, 48 h.
Data set [4] has as its system A549. Put plainly: Inhibition of pseudotyped HIV/MARV GP infected in human A549 cells assessed as reduction in virus entry at 12.5 uM measured after 48 hrs by luciferase reporter gene assay relative to control. The following applies: Marburgvirus. Format: cell-based. In outline: as §1
The nature of data set [5]: Selectivity index, ratio of CC50 for human A549 cells to EC50 for HIV/EBOV-GP infected in human A549 cells. Format: toxicity, cell-based. The following applies: read-out: Ratio CC50/EC50. In outline:
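Ratio CC50/EC50. CC50 is A549 cytotoxicity by CellTiter 96 aqueous nonradioactive cell proliferation assay.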

Data set [6] concerns Marburgvirus. Put plainly: Antiviral activity against Marburg virus Lake Victoria, 2005 Angola infected in human HeLa cells pretreated for 1 hr followed by virus infection measured after 24 hrs by Hoechst staining-based immunofluorescence assay. Format: functional, organism-based, Lake Victoria marburgvirus. To be noted: Orthomarburgvirus, Angola2005, HeLa.
Data set [7] is described as follows: Selectivity index, ratio of CC50 for human HeLa cells to EC50 for Ebola virus 1976 Mayinga in human HeLa cells. The format is toxicity, cell-based. To be noted: read-out: Ratio CC50/EC50.
The nature of data set [8]: Metabolic stability in human pooled plasma assessed as parent compound remaining at 20 uM after 60 mins by HPLC analysis. To be noted: read-out: Stability. The format is ADME, cell-free. In outline: (§2)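 Stability is reported as % of compound remaining after 60 min incubation in plasma or liver microsomes, relative to t0.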
Data set [9] can be described thus: Metabolic stability in Sprague-Dawley rat pooled plasma assessed as parent compound remaining at 20 uM after 60 mins by HPLC analysis. Format: ADME, cell-free. The following applies: read-out: Stability. In outline: as §2
Data set [10] is described as follows: Metabolic stability in human liver microsomes assessed as parent compound remaining after 60 mins in presence of NADPH by HPLC analysis. The format is ADME, Microsome. To be noted: read-out: Stability. In outline:
as §2
In general terms: Liver microsomes are a subcellular fraction often used to study metabolism.

Data set [11] can be described thus: Metabolic stability in Fischer F344 rat liver microsomes assessed as parent compound remaining after 60 mins in presence of NADPH by HPLC analysis. To be noted: read-out: Stability. The format is ADME, Microsome. In outline:
as §2

Data set [12] addresses T1, Cytochrome P450 3A4 (Homo sapiens, UniProt P08684). Put plainly: Inhibition of recombinant human CYP3A4 expressed in baculovirus infected insect cell microsomes using vivid DBOMF as substrate preincubated for 10 mins followed by substrate addition and measured after 25 mins in presence of […] by fluorescence assay. Format: ADME. In outline:
(§3)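 CYP3A4 inhibition IC50 is determined with 10 μM quinidine as positive inhibitor control, from three replicates; errors are estimated <10%.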

Data set [13] addresses T2, Cytochrome P450 2C9 (Homo sapiens, UniProt P11712). The data set can be described thus: Inhibition of recombinant human CYP2C9 expressed in baculovirus infected insect cell microsomes using vivid BOMF as substrate preincubated for 10 mins followed by substrate addition and measured after 25 mins in presence of […] by fluorescence assay. Format: ADME. In outline:
(§4)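 CYP2C9 inhibition IC50 is determined with 30 μM sulfaphenazole as positive inhibitor control, from three replicates; errors are estimated <10%.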

Data set [14] concerns Zaire ebolavirus. Put plainly: Antiviral activity against Ebola virus 1976 Mayinga infected in human HeLa cells pretreated for 1 hr followed by virus infection measured after 24 hrs by Hoechst staining-based immunofluorescence assay. Format: functional, organism-based.
The target in data set [15] is T1, Cytochrome P450 3A4. Put plainly: Inhibition of recombinant human CYP3A4 expressed in baculovirus infected insect cell microsomes using fluorescent substrate in presence of NADPH by fluorescence assay. Format: ADME. In outline:
as §3

Data set [16] deals with T2, Cytochrome P450 2C9. The data set can be described thus: Inhibition of recombinant human CYP2C9 expressed in baculovirus infected insect cell microsomes using fluorescent substrate in presence of NADPH by fluorescence assay. The format is ADME. In outline:
as §4

In data set [17] the test system is Zaire ebolavirus. Put plainly: Antiviral activity against Ebola virus 1976 Mayinga infected in African green monkey Vero cells pretreated for 1 hr followed by virus infection measured after 24 hrs by Hoechst staining-based immunofluorescence assay. Format: functional, organism-based.
Data set [18] in a line: Selectivity index, ratio of CC50 for African green monkey Vero cells to EC50 for Ebola virus 1976 Mayinga infected in African green monkey Vero cells. The format is toxicity. To be noted: read-out: Ratio CC50/EC50.
Data set [19] relates to Zaire ebolavirus. Put plainly: Antiviral activity against Ebola virus 1976 Mayinga infected in African green monkey Vero cells. The format is functional, organism-based.
The subject of data set [20] is Marburgvirus. Put plainly: Antiviral activity against Marburg virus Lake Victoria, 2005 Angola infected in African green monkey Vero cells. Format: functional, organism-based, Lake Victoria marburgvirus. To be noted: Orthomarburgvirus, Angola2005, Vero.

T1 sequence (P08684 whole entry): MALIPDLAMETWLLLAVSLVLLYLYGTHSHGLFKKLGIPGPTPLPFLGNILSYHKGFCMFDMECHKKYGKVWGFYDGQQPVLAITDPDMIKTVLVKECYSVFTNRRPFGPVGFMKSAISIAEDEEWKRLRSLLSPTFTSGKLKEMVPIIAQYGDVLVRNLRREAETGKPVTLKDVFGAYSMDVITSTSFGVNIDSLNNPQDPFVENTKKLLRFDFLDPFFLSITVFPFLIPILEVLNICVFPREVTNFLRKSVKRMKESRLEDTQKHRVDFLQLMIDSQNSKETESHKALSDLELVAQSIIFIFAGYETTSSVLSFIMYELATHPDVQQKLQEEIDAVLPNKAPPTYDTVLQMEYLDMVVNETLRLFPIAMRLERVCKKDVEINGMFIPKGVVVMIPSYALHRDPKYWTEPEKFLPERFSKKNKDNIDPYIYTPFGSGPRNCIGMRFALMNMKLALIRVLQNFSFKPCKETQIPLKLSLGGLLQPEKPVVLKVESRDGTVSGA
T2 sequence (P11712 whole entry): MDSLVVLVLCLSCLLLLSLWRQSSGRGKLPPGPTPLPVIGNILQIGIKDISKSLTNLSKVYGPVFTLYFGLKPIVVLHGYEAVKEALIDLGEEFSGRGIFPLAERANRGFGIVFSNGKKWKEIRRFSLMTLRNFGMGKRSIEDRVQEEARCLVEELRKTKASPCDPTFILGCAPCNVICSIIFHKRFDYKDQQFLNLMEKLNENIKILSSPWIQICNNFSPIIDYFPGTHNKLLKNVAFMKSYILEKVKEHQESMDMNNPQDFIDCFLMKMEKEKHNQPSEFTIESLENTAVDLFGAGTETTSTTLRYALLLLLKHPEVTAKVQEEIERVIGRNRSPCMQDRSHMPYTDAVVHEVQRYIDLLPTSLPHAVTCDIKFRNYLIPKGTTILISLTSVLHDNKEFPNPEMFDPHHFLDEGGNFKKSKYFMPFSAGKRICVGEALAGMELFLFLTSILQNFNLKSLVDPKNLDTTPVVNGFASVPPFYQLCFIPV

Take `CC(c1ccc(C(=O)N2CCc3cc(C(C)(C)C)ccc32)cc1)N1CCCCC1` (stereo unspecified): the EC50 (in general, the concentration needed to bring the measured effect to its halfway point) in data set [1] was 2.05 µM; in [3], 3.09 µM; in the data set on Marburgvirus [6], 3.38 µM. Also, the inhibition (in general, the relative decrease from the control value, in per cent) with A549 [2] turned out to be 99.8%; in the data set with A549 [4], 98.1%. Moreover, the selectivity ratio in [5] was 9; in data set [7] it was 19. In addition, the remaining at 1 h, 20 µM in [8] amounted to 94%; in data set [9], 62%. Besides, the remaining at 1 h came to 46% in [10] and 27% in [11]. In addition, the IC50 (in general, the concentration that gives 50% inhibition) on Cytochrome P450 3A4 [12] is 24 µM; on Cytochrome P450 2C9 [13], 7.94 µM.
In the case of `CC1CCN(c2ccc(NC(=O)c3ccc(CN4CCOCC4)cc3)cc2C(F)(F)F)CC1`, the EC50 in [1] worked out at 0.012 µM; in data set [3] it was 0.18 µM; in the data set with Zaire ebolavirus [14], 0.31 µM; in the data set with Marburgvirus [6], 0.82 µM. Also, the inhibition with A549 [2] is 99.3%; with A549 [4] it was 92.3%. The selectivity ratio came to 2090 in data set [5] and 58 in [7]. For the same compound, the figures for the remaining at 1 h, 20 µM in [8] and in data set [9] were 100% and 89%, respectively. Further, the figures for the remaining at 1 h in data set [10] and in data set [11] were 64% and 75%, respectively. Further, the values for the IC50 at Cytochrome P450 3A4 [15] and on Cytochrome P450 2C9 [16] were greater than 100 µM and 4.98 µM, respectively.
Take `O=C(Nc1ccc(C23CC4CC(CC(C4)C2)C3)cc1)c1ccc(CN2CCOCC2)cc1`: the EC50 in data set [1] was found to be 0.018 µM; in data set [3] it was 2.79 µM; with Zaire ebolavirus [14] it was 0.83 µM; in the data set with Marburgvirus [6], 0.52 µM. The inhibition was determined as 99% in the data set on A549 [2] and 72.5% in the data set with A549 [4]. For the same compound, the selectivity ratio in [5] amounted to 5440; in data set [7] it was 134. Also, the remaining at 1 h, 20 µM in data set [8] and in data set [9] was 86% in each case. For the same compound, the remaining at 1 h came to 34% in [10] and 57% in data set [11]. In addition, the half-inhibitory concentration (IC50) is greater than 100 µM at Cytochrome P450 3A4 [15] and 3.14 µM on Cytochrome P450 2C9 [16].
For the compound `COC(=O)c1ccc(NC(=O)c2ccc(CN3CCCCC3)cc2)cc1`, the EC50 in [1] was 9.86 µM; in [3], 0.53 µM; in the data set with Zaire ebolavirus [14] it was greater than 25 µM; with Zaire ebolavirus [17] it was 2.83 µM; in the data set with Zaire ebolavirus [19], less than 10 µM; with Marburgvirus [20], less than 10 µM. The inhibition came out at 74% in the data set on A549 [2] and 90.7% with A549 [4]. Further, the selectivity ratio in [5] was found to be 15; in data set [18], 35. For the same compound, the values for the remaining at 1 h, 20 µM in [8] and in data set [9] were 63% and 78%, respectively. Further, the remaining at 1 h in data set [10] was determined as 54%; in [11], 0%.
Turning to `O=C(Nc1ccc(C23CC4CC(CC(C4)C2)C3)cc1)c1ccc(CN2CCCCC2)cc1`, the EC50 in data set [1] was 0.035 µM; in data set [3], 0.38 µM; in the data set on Zaire ebolavirus [14], 0.11 µM; with Marburgvirus [6], 1.23 µM. Also, the inhibition was 99.4% in the data set on A549 [2] and 99% in the data set on A549 [4]. Also, the selectivity ratio in data set [5] was determined as 231; in data set [7], 202. Besides, the remaining at 1 h, 20 µM in data set [8] was found to be 100%; in data set [9], 96%. Also, the figures for the remaining at 1 h in [10] and in data set [11] were 75% and 71%, respectively. The IC50 on Cytochrome P450 3A4 [12] and at Cytochrome P450 2C9 [13] was greater than 100 µM in each case.
Turning to `O=C(Nc1ccc(SC(F)(F)F)c(Cl)c1)c1ccc(CN2CCCCC2)cc1`, the EC50 was 1.27 µM in data set [1], 1.61 µM in data set [3], 1.12 µM with Zaire ebolavirus [14] and 2.4 µM in the data set with Marburgvirus [6]. Further, the inhibition in the data set with A549 [2] was 99.9%; in the data set with A549 [4] it was 99.8%. Besides, the results for the selectivity ratio in data set [5] and in [7] were 5 and 14, respectively. Further, the values for the remaining at 1 h, 20 µM in data set [8] and in data set [9] were 100% and 88%, respectively. Moreover, the values for the remaining at 1 h in data set [10] and in data set [11] were 90% and 94%, respectively. In addition, the IC50 on Cytochrome P450 3A4 [12] came out at 15.1 µM; on Cytochrome P450 2C9 [13], 4.49 µM.
With `O=C(Nc1ccc(C2CCCCC2)cc1)c1ccc(CN2CCCCC2)c(F)c1`, the EC50 in data set [1] is 0.38 µM; in data set [3], 1.33 µM; with Zaire ebolavirus [14], 1.04 µM; with Marburgvirus [6], 16.6 µM. The inhibition turned out to be 96.1% with A549 [2] and 71% in the data set on A549 [4]. Further, the figures for the selectivity ratio in data set [5] and in [7] were 382 and 128, respectively. The remaining at 1 h, 20 µM in [8] came to 87%; in [9] it was 86%. Moreover, the remaining at 1 h is 28% in data set [10] and 23% in data set [11].
`CC(C)(C)c1ccc(NC(=O)c2ccc(CN3CCCCC3)cc2)c(C(C)(C)C)c1`: the EC50 in data set [1] turned out to be 0.48 µM; in [3], 2.34 µM; in the data set with Zaire ebolavirus [14] it was 0.59 µM; in the data set on Marburgvirus [6], 2 µM. Further, the inhibition in the data set on A549 [2] came to 99.5%; in the data set on A549 [4] it was 85%. For the same compound, the values for the selectivity ratio in data set [5] and in data set [7] were 76 and 227, respectively. In addition, the remaining at 1 h, 20 µM in data set [8] was determined as 85%; in data set [9], 82%. In addition, the remaining at 1 h in [10] amounted to 17%; in data set [11] it was 99%. In addition, the IC50 is greater than 100 µM on Cytochrome P450 3A4 [12] and 18.6 µM on Cytochrome P450 2C9 [13].
For `CC(c1ccc(C(=O)N2CC(C(C)(C)C)c3ccccc32)cc1)N1CCCCC1` (stereo unspecified), the EC50 came out at 0.16 µM in [1], 3.18 µM in data set [3], 0.87 µM in the data set on Zaire ebolavirus [14] and 6.32 µM in the data set on Marburgvirus [6]. Besides, the inhibition is 99.9% with A549 [2] and 92.8% in the data set on A549 [4]. For the same compound, the selectivity ratio in data set [5] is 224; in data set [7], 137. Moreover, the remaining at 1 h, 20 µM was 88% in data set [8] and 2% in data set [9]. Further, the results for the remaining at 1 h in [10] and in [11] were 2% and 0%, respectively.
